TRPC4 inh: inhibitors of mouse TRPC4 channel; 0.39% of 300,000 active; Q9QUQ5; HEK293 TRPC4beta/mu-opioid, DAMGO-evoked Fluo4 calcium flux; stronger effect = lower value; AID 2247; B-score at 10 µM;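 active = B-score over 3 SD under the library average, no early fluorescence shift, positive overall ratio signal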
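Assay system – HEK293 line stably carrying TRPC4beta and mu-opioid receptor · Doses – single dose · Detection – Fluo4 calcium-dye fluorescence, kinetic read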
TRPC6 activator: activators of mouse TRPC6 channel. B-score at 10 µM. AID 2550. 0.13% of 310,000 active. Q61143. HEK293-TRPC6 membrane potential dye fluorescence; stronger effect = higher value;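 active = B-score of the integrated fluorescence ratio above library mean plus 3 SD, and starting fluorescence ratio within library mean plus 5 SD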;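 note: higher score means more depolarization so channel activation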
Target sequence (Q61143 whole entry, looked up): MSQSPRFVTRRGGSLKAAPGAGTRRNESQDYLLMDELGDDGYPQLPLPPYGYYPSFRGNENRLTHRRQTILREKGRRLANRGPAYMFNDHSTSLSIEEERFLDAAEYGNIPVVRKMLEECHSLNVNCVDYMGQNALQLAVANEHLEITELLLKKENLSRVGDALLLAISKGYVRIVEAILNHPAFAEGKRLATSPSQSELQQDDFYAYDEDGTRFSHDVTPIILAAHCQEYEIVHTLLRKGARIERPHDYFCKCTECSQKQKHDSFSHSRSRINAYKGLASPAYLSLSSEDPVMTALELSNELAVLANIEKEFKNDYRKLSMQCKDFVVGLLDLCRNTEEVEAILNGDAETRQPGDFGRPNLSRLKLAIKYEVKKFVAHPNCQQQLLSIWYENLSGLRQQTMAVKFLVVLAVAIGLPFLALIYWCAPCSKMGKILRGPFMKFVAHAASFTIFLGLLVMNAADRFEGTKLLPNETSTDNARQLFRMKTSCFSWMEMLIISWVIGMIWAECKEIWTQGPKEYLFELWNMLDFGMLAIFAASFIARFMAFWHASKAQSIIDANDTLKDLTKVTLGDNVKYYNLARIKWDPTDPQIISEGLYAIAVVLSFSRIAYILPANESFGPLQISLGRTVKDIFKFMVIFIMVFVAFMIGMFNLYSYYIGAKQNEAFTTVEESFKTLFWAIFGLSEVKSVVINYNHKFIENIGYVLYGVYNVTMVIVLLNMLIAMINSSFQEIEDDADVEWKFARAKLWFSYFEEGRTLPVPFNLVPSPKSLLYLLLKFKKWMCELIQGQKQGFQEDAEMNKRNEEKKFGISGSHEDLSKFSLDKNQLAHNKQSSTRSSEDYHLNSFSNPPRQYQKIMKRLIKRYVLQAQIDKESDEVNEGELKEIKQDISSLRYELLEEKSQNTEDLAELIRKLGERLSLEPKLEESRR
TRPC4 agonist: opens the mouse TRPC4 cation channel; Q9QUQ5; HEK293 TRPC4beta/mu-opioid, Fluo4 calcium fluorescence; stronger effect = higher value; B-score at 10 µM; 0.49% of 310,000 active; AID 2237;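 active = B-score above 5 SD of library B-scores, and initial fluorescence ratio not above library mean plus 5 SD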;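 note: positive B-score marks a calcium rise read as TRPC4 activation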
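Technique: kinetic Fluo4 calcium fluorescence; Test system: TRPC4beta and mu-opioid receptor HEK293 stable cells; Measure: B-scored integrated calcium fluorescence ratio; Benchmarks: low control buffer alone, high control maximal DAMGO; Schedule: 45 min room-temperature Fluo4 loading, 110 s read.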
TRPC6 inhibitor: mouse TRPC6 channel inhibition. HEK293-TRPC6, membrane potential dye, ACh-evoked depolarization; stronger effect = lower value. Q61143. B-score at 10 µM. AID 2553. 1.1% of 310,000 active;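 active = B-score under library mean minus 3 SD, initial fluorescence not abnormally high, positive integrated signal ratio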;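 note: B-score derived from integrated fluorescence ratio over the kinetic read; more negative B-score means stronger inhibition of depolarization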
TRPC4 potent: allosteric potentiators of mouse TRPC4 channel | AID 2227 | HEK293 TRPC4beta/mu-opioid, DAMGO EC20, Fluo-4 Ca2+ flux; stronger effect = higher value | B-score at 10 µM | 0.42% of 310,000 active;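 active = B-score of calcium response area above 5 SD of library B-scores, with initial fluorescence ratio within 5 SD of library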;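 note: B-score of integrated fluorescence ratio over time as area under calcium response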
TRPC4 sel inh 2: mouse TRPC4 off-target activity of TRPC6 inhibitors, second screen | shares compounds with TRPC6 inhibitor | inhibition, % at 10 µM | HEK293 TRPC4/MOR, membrane potential dye fluorescence; channel activated by saturating DAMGO dose | AID 2776 | 42% of 920 active;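 active = compounds whose fluorescence signal differed from control wells by over 3 SD, either direction, in both duplicate plates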
TRPC4 spec: mouse TRPC4 off-target activity of TRPC6 inhibitors; activity change, negative = inhibition, % at 10 µM; HEK293 TRPC4/mu-opioid, membrane potential fluorescence; shares compounds with TRPC6 inhibitor; 61% of 920 active; AID 2777;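 active = rise or fall in signal beyond 3 SD of buffer-only wells in both replicate plates, either sign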;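 note: integrated kinetic ratio of fluorescence range over baseline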
HEK293 MPD ctr 2-1: second check of TRPC6 inhibitor effects in parental HEK293 cells | shares compounds with TRPC6 inhibitor | parental HEK293 membrane potential dye fluorescence; maximal acetylcholine challenge after compound addition | signal change vs control, % at 10 µM | 31% of 920 active;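 active = membrane potential signal moving either way by over 3 SD of the maximum-effect control, in both duplicate plates, meaning non-specific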
HEK293 MPD ctr-1: parental HEK293 nonspecific activity of TRPC6 inhibitors | shares compounds with TRPC6 inhibitor | parental HEK293 membrane potential dye fluorescence | membrane potential signal change, % at 10 µM | 60% of 920 active;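 active = membrane potential signal shifting up or down by more than 3 SD of buffer-only wells, on both duplicate plates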
HEK293 MPD ctr-2: parental HEK293 nonspecific activity of TRPC6 modulators. AID 488924. 51% of 2,400 active. membrane potential signal change, % at 10 µM. membrane potential dye fluorescence. shares compounds with TRPC6 inhibitor;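 active = membrane potential signal moves up or down beyond 5 SD from buffer-only wells, on both duplicate plates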
HEK293 MPD ctr 2-2: second check of TRPC6 modulator effects in parental HEK293 cells. shares compounds with TRPC6 inhibitor. membrane potential dye fluorescence; after compound, maximal acetylcholine stimulation. inhibition, % at 10 µM. 14% of 2,400 active. AID 488926;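 active = membrane potential signal drops by more than 5 SD from the mean control signal, in both duplicate plates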;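 note: plate controls were acetylcholine ECmax control wells for no effect and buffer only wells for full effect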
TRPC4/MOR mod: mouse TRPC4 off-target activity of TRPC6 modulators; shares compounds with TRPC6 inhibitor; HEK293 TRPC4/mu-opioid, membrane potential fluorescence; percent change from control (negative = decrease, positive = increase), % at 10 µM; 69% of 2,400 active; AID 488927;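 active = membrane potential signal moved up or down beyond 5 SD of buffer control wells, in both duplicate plates, actives on both sides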;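 note: plate controls were assay buffer wells for no effect and DAMGO maximal-effect wells for full effect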
TRPC4/MOR inh 2: second check of whether TRPC6 modulators also affect mouse TRPC4; shares compounds with TRPC6 inhibitor; HEK293 TRPC4/mu-opioid, membrane potential dye fluorescence; stimulated with maximal-effect DAMGO; inhibition, % at 10 µM; 55% of 2,400 active; AID 488928;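 active = drop in membrane potential signal beyond 5 SD of the control wells in both duplicate plates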;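 note: TRPC4 counter screen for TRPC6 hits run under conditions tuned for TRPC6 not TRPC4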
TRPC6 inh conf: mouse TRPC6 inhibitor confirmation; 43% of 3,300 active; AID 488960; HEK293-TRPC6, membrane potential dye, ACh-evoked depolarization; inhibition, % at 10 µM; shares compounds with TRPC6 inhibitor;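 active = fluorescence ratio falls more than 5 SD below the full-stimulation control mean, in both duplicate runs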;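 note: integrated fluorescence ratio of peak minus minimum over baseline after agonist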
TRPC6 act conf: confirmation of mouse TRPC6 activators. HEK293-TRPC6 membrane potential dye fluorescence, FDSS. AID 488961. activation, % at 10 µM. 11% of 2,800 active. shares compounds with TRPC6 inhibitor;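 active = ratio signal rise beyond 5 SD above unstimulated control wells' mean, seen in both duplicate runs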;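 note: plate controls were buffer EC0 wells for no effect and acetylcholine ECmax response for full effect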
The depositor's hits bear a star; i = inactive; · = not tested or not shown; + = active, no number. Shown are actives, neighbours in structure and some others; about 2.3% of the full set was active somewhere.

SMILES	TRPC4 inh	TRPC6 activator	TRPC4 agonist	TRPC6 inhibitor	TRPC4 potent	HEK293 MPD ctr-2	HEK293 MPD ctr 2-2	TRPC4/MOR mod	TRPC4/MOR inh 2	TRPC6 inh conf	TRPC6 act conf	others
O=C1c2cccc3c(N4CCCCC4)ccc(c23)C(=O)N1CCO	i	12.2*	i	i	i	937.0%*	143.5%*	218.0%*	121.5%*	i	180.5%*
S=C(NCCN(C1CCCCC1)C1CCCC1)Nc1cccc(Cl)c1	i	i	i	-6.09*	i	95.0%*	i	18.5%*	70.0%*	56.5%*	·
CCOc1ccc(/C=C/c2nc(C#N)c(NCCCN(C)C)o2)cc1	i	i	i	-5.47*	i	i	i	i	55.5%*	38.5%*	i
COc1cc(/C=N/n2cnnc2)ccc1OCC(=O)N1CCOCC1	i	i	i	-7.18*	i	-334.5%*	i	-54.0%*	43.5%*	46.0%*	i
N#Cc1c2c(c(NCc3ccco3)n3c1nc1ccccc13)CCC2	i	i	i	i	i	·	·	·	·	·	·
Cc1ccccc1-c1nn(-c2ccc(F)cc2F)cc1CNCC(C)O (stereo not drawn)	i	i	i	i	i	·	·	·	·	·	·
Cc1ccc(C(=O)c2c3ccc([N+](=O)[O-])cc3[n+]([O-])n2CCC(N)=O)cc1	i	i	i	i	i	·	·	·	·	·	·
COc1ccc(-n2c(SCC(=O)O)nc3sc4c(c3c2=O)CCCC4)cc1	i	i	i	i	i	·	·	·	·	·	·
CC(C)c1cc(C(=O)N2CCCC(C(=O)c3ccc4ccccc4c3)C2)on1 (stereo not drawn)	i	i	i	i	i	·	·	·	·	·	·
COc1ccc(CCN2CC(C(=O)N3CCSCC3)CCC2=O)cc1 (stereo not drawn)	i	i	i	i	i	·	·	·	·	·	·
O=C(c1cccc(C(=O)N2CCN(c3ccccc3F)CC2)n1)N1CCN(c2ccccc2F)CC1	i	12.3*	i	-10.4*	i	141.5%*	i	29.0%*	64.0%*	88.0%*	129.5%*
CN(C)CCCN1c2ccccc2Sc2ccccc21	i	i	i	-6.39*	i	i	i	i	58.0%*	44.5%*	i
CN(C)C(C)(C)/C=C/C(O)(c1ccccc1)c1ccccc1	i	i	i	-8.04*	i	·	·	·	·	54.1%*	i	TRPC4 sel inh 2=i;TRPC4 spec=i;HEK293 MPD ctr 2-1=-7.0%*;HEK293 MPD ctr-1=0.3%*
COc1ccc(Cc2nnc(SCC(=O)c3ccc4c(c3)OCO4)o2)cc1	i	i	i	i	i	·	·	·	·	·	·
O=C(NCc1cccs1)C1CC(c2ccccc2O)=NO1 (stereo not drawn)	i	i	i	i	i	·	·	·	·	·	·
O=C(CCc1ccccc1)Nc1ccnn1C1CCN(Cc2ncc[nH]2)CC1	i	i	i	i	i	·	·	·	·	·	·
Cc1ccc(NCc2nnc(SCCN3CCCCC3)n2CC2CCCO2)c(C)c1 (stereo not drawn)	i	i	i	-5.71*	i	i	i	15.5%*	35.0%*	41.0%*	i
Cc1cc(N2CCCCC2)nc2ccc(NC(=O)c3ccc(Br)o3)cc12	i	i	i	-8.78*	i	·	·	·	·	50.7%*	i	TRPC4 sel inh 2=71.5%*;TRPC4 spec=-31.1%*;HEK293 MPD ctr 2-1=i;HEK293 MPD ctr-1=-332.0%*
CC(=O)c1ccc(Nc2cc(C)nc3c(C)cccc23)cc1	i	i	i	-5.66*	i	-82.5%*	64.5%*	-22.0%*	54.5%*	i	i
Cc1ccc(C)c(Cn2c3ccccc3c3cnn(CC(=O)NCCCN4CCCCC4)c(=O)c32)c1	i	i	i	i	i	·	·	·	·	·	·
Cc1ccc(-c2nnc(SCC(=O)NNC(=O)COc3ccccc3C)n2C)cc1	i	i	i	-6.2*	i	i	i	i	i	i	i
COc1ccc(C2=NN(c3ccccc3)C(=O)/C2=C\c2ccc(O)c(OC)c2)cc1	i	i	i	-6.84*	i	·	·	·	·	i	i	TRPC4 sel inh 2=i;TRPC4 spec=i;HEK293 MPD ctr 2-1=i;HEK293 MPD ctr-1=i
N#Cc1c(-n2cccc2/C=N/O)sc2c1CCCC2	i	i	i	-6.61*	i	·	·	·	·	60.0%*	·	TRPC4 sel inh 2=i;TRPC4 spec=20.3%*;HEK293 MPD ctr 2-1=-30.0%*;HEK293 MPD ctr-1=17.6%*
Cc1ccc(S(=O)(=O)/N=C2\C=C(Nc3cccc(C(=O)O)c3)C(=O)c3ccccc32)cc1	i	i	i	i	i	·	·	·	·	·	·
COCCCNC(=S)Nc1ccc2nc(N3CCOCC3)cc(C)c2c1	i	i	i	i	i	·	·	·	·	·	·
C=CCn1c(O)c(C2=c3ccccc3=NC2=O)sc1=Nc1ccc(O)cc1	i	i	i	-8.02*	i	·	·	·	·	54.9%*	i	TRPC4 sel inh 2=i;TRPC4 spec=-15.0%*;HEK293 MPD ctr 2-1=i;HEK293 MPD ctr-1=-137.5%*
Cc1cccc2cc(C3CC(c4cccs4)=NN3S(C)(=O)=O)c(Cl)nc12 (stereo not drawn)	i	i	i	i	i	·	·	·	·	·	·
O=C(Nc1ccc(S(=O)(=O)N2CCCCC2c2cccnc2)cc1)c1c(F)cccc1F (stereo not drawn)	i	i	i	-5.06*	i	i	i	i	i	i	i
